# Screens as filed in PubChem.
# MEKK2wt PB1 HTS = raises or lowers MEK5 binding to wildtype human MEKK2 PB1 domain | Q9Y2U5 | 290,000 tested, 1.1% active | binding response (% of control), % at 10 µM | bead flow cytometry, Alexa488-MEK5 binding to MEKK2 WT; actives lie on both sides; in the data active = binding response below about 67% or above about 130%; inconclusive = no clear call, values can overlap the other calls; inactive = in between
# MEKK2 mut-MEK5 = signal of MEK5 binding to mutant human MEKK2 PB1 domain; 290,000 tested, 0.35% active; bead flow cytometry, Alexa488-MEK5 binding to MEKK2 mutant; percent response, % at 10 µM; AID 1530; in the data active = percent response above about 24%, passing the limit was not always enough
# Rce1 inhib = blocks yeast Ras-converting enzyme. yeast membranes, quenched prenylated peptide cleavage fluorescence. calls only. Q03530. 290,000 tested, 0.27% active;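 active = fall in fluorescence gain of 50% or more versus controls, with final raw signal at or below 3038400; inconclusive = same 50% fall but final raw signal above 3038400; inactive = fall in fluorescence gain under 50%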;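 also: plate controls were neutral control wells for no effect and wells lacking membranes for full effect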
# Target sequence (Q03530 whole entry, looked up): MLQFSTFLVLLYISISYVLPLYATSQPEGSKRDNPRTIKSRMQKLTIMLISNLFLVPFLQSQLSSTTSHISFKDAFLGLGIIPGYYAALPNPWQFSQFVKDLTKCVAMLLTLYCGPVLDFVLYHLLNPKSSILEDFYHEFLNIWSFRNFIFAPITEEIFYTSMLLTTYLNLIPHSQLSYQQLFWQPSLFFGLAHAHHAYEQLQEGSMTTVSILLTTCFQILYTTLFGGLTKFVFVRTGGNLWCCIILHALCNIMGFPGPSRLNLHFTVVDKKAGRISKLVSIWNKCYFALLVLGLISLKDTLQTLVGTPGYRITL
# T cell HTS = T cell immune modulators affecting CD8 T cell-vesicle binding | 2C CD8+ T cell-vesicle binding, flow cytometry; hits give low values | response (vesicle binding), % at 7 µM | 330,000 tested, 0.068% active | AID 2052;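 active = response, share of CD8 T cells binding vesicles, and their 90th percentile fluorescence all below set limits, cut at about 80% in these data, passing the limit was not always enough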;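 also: values below 100% mean blocked vesicle binding to the CD8+ T cells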
#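 Material: murine 2C transgenic CD8+ T lymphocytes / Also added: QL9-peptide-loaded Drosophila micro-vesicles bearing Ld, ICAM-1 and B7-1 / Schedule: binding step 1.5 h, 37 °C, antibody labelling 20 min, ice / Signal: flow cytometry, PE anti-B7-1 (FL2) versus Alexa647 anti-CD8 (FL8), PFA-fixed / Evaluation: percent CD8+ FL2 mean versus row control / Benchmarks: naked versus QL9-loaded vesicles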
# MEKK3 PB1 HTS = MEKK3-MEK5 PB1 interaction, increase or decrease; bead-based flow cytometry, Alexa488-MEK5 binding to MEKK3; actives lie on both sides; 0 = blocked by unlabeled MEK5, 100 = vehicle; binding response (% of control), % at 10 µM; 290,000 tested, 1.4% active;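 active = binding response more than 3 SD above or below the average of its plate-row segment, actives on both sides; inconclusive = wells at one plate position flagged as instrument error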;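 also: Alexa488 bead fluorescence after subtracting the streptavidin-only scavenger bead signal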
# UCH37 DUB inh = blocks the human deubiquitinase UCH37; AID 588478; inhibition, % (no concentration beside the values); 330,000 tested, 0.33% active; purified proteasome/UCH37, Ub-AMC cleavage fluorescence; Q9Y5K5;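 active = mean inhibition over replicate wells above about 20%, limit read from the data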;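 also: 0% = compound-free wells with enzyme and 100% = wells lacking proteasome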
# Target sequence (Q9Y5K5 whole entry, looked up): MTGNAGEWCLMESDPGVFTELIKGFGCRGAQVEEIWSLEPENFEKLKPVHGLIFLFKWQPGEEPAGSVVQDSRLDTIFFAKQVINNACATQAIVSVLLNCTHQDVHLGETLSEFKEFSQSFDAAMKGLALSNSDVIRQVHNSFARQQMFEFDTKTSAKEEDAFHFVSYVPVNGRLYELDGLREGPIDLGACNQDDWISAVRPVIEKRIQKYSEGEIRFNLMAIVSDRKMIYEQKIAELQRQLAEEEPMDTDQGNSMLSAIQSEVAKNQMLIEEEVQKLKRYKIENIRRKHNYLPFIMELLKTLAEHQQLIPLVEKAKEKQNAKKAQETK
#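 System: Proteasome-associated human UCH37 deubiquitinase; Input: 0.15 nM proteasome in added enzyme buffer; Also added: Ub-AMC substrate from 1 µM stock; Incubation: 30 min compound-proteasome preincubation then 25 min substrate reaction, room temperature; Detection: fluorescence, ex 355 nm, em 460 nm; Read-out: % inhibition of Ub-AMC cleavage fluorescence; Benchmarks: no-proteasome and no-compound wells.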
# * = called active by the depositor; i = inactive; ? = inconclusive; . = no result shown; + = active, no number; [ ] = dose if it differs, or a comment. Sampled rows, rich in hits. Any-hit rate of the full collection: about 2.5%.
SMILES,MEKK2wt PB1 HTS,MEKK2 mut-MEK5,Rce1 inhib,T cell HTS,MEKK3 PB1 HTS,UCH37 DUB inh
Cc1cc(C)cc(Nc2ccc(C(=O)O)cc2N)c1,96,-5,+,286,88,0
CCc1ccc(-c2cc3c(=O)n(CC(=O)NCCCN4CCC(Cc5ccccc5)CC4)nc(C)n3n2)cc1,203*,29*,i,343,110,2
Cc1nnc(C)n1N=Cc1c(O)ccc2ccccc12,.,.,.,.,.,2
COc1cc(/C=C2\S/C(=N/S(=O)(=O)c3ccccc3)NC2=O)c([N+](=O)[O-])cc1OC,101,1,i,302,105,23*
Cc1c(C)n(C)c2ccc(C(=O)NCCCN3CCN(c4ccccc4F)CC3)cc12,158*,21,i,89,107,3
CC1SC(C)C(=O)N(CC(=O)Nc2ccc3c(c2)OCO3)C1=O (stereo not drawn),101,-2,i,274,102,3
Cc1ccc(-c2cc3cccc[n+]3cc2-c2ccc(C)cc2)cc1,101,-1,+,126,99,-303
O=C1C(Nc2ccccc2)=C(N2CCCCC2)C(=O)c2ccccc21,104,5,i,347,107,7
CC(=NNc1nncc2ccccc12)c1ccc(OCC(=O)N(C)C)cc1,.,.,.,.,.,11
CCOC(=O)N1CCN(C(=O)c2ccc3c(=O)n4c(nc3c2)CCCCC4)CC1,101,0,i,164,101,29*
COc1ccc(C(CNC(=O)c2oc3cc(Br)ccc3c2C)N2CCCCC2)cc1 (stereo not drawn),141*,30*,i,285,107,0
Cc1cc(C(=O)N/N=C/c2c3ccccc3cc3ccccc23)n[nH]1,87,-4,+,276,97,.
CC(C)CC1C(C#N)=C(N)Oc2n[nH]c(-c3ccccc3)c21 (stereo not drawn),97,1,i,44*,105,.
CN(C)/C=N/c1nc2nccc(-c3ccc(F)cc3)n2n1,98,-1,+,81,104,.
C/C(Cl)=C\Cn1c(O)c(N=NC(N)=S)c2cc(Br)ccc21,85,-8,+,213,99,4
O=C1C2C3C=CC(CC3)C2C(=O)N1N=Cc1c(O)ccc2ccccc12 (stereo not drawn),.,.,.,.,.,2
O=C(CSCc1ccc(Cl)cc1)NN=Cc1ccccc1,.,.,.,.,.,2
COc1ccc(C(=O)NNC(=O)CSc2nnnn2C)cc1,92,-7,i,62*,88,3
CC(=NNc1nc2ccccc2[nH]1)c1ccc(N2CCOCC2)cc1,.,.,.,.,.,7
Cc1ccc2c(c1)c1c(n2CC(O)CNC(CO)(CO)CO)CCCC1 (stereo not drawn),127,9,i,361,114,8
CCc1ccc(C=NNC(=O)c2ccc(Br)o2)s1,.,.,.,.,.,4
O=C(O)COc1ccc(/C=N/NC(=O)c2ccc(-c3csc(Nc4ccc(Cl)cc4)n3)cc2)cc1,73,-7,i,.,60*[inhibitor],.
COc1ccc(C=NNC(=O)c2cccc(OC(F)(F)C(F)F)c2)c(OC)c1OC,.,.,.,.,.,-2
CC(C)c1ccc(-c2nc3ccccc3s2)cc1,-3.0*,4,i,177,104,1
O=C(Nc1ccccc1O)c1ccc2c(c1)C(=O)N(N1C(=O)c3ccccc3C1=O)C2=O,95,-1,i,0,102,4
SMILES,MEKK2wt PB1 HTS,MEKK2 mut-MEK5,Rce1 inhib,T cell HTS,MEKK3 PB1 HTS,UCH37 DUB inh
CCOC(=O)/C=C(\C)Sc1cc(=O)oc2ccccc12,105,3,i,208,107,6
Cc1cccc(COc2ccc(C=NNC(=O)c3nnn(-c4nonc4N)c3C)cc2)c1,.,.,.,.,.,4
C#CCOCCOCCOCCNc1nc(N2CCN(C(=O)[C@H](CCC(=O)O)n3cc(C(N)Cc4ccc(O)cc4)nn3)CC2)nc(N2CCN(C(=O)[C@H](CCCCN)n3cc(C(N)[C@H](C)CC)nn3)CC2)n1 (stereo partly drawn),76,2,i,.,84,2
CCOC(=O)c1nc2cc3n(c(C)c-2c1C)C(C)C(C)=C3C (stereo not drawn),130,21,?,430,127*,-142
CCOc1ccc(OCc2ccc(C(=O)Nc3ccc(Cl)cn3)o2)cc1,101,0,i,405,101,-3
COc1ccc(CCN(C)C(=O)CCc2nnc(-c3ccccc3)o2)cc1OC,7.0*,-12,i,237,94,1
O=C(NN=Cc1ccccn1)c1cc(-c2ccc(Br)cc2)nc2ccccc12,.,.,.,.,.,1
Nc1nc2ccccc2n1N=Cc1ccc(Br)cc1,.,.,.,.,.,-4
Cc1cc(-n2nc(C)cc2C)nc(NS(=O)(=O)c2ccccc2Cl)n1,21*,34,i,326,101,0
CCOC(=O)CC1C(=O)NCCN1C(=O)c1cc2c(=O)n3cccc(C)c3nc2s1 (stereo not drawn),.,.,+,348,.,i
COc1ccc(CCN2C(=O)C(Oc3ccccc3C)C2c2ccc3c(c2)OCO3)cc1OC (stereo not drawn),100,3,i,211,100,7
O=[N+]([O-])c1ccc(-c2cnc(SC(c3ccccc3)c3ccccc3)[nH]2)cc1,124,26,+,224,102,-2
CCN(Cc1ccccc1)c1ccc(/C=N/N=C(N)N)cc1,115,3,+,494,93,.
COc1ccc(/C=C/C(=O)NCC(=O)NN=Cc2cccs2)cc1,.,.,.,.,.,3
Cc1nc(N2CCOCC2)c2c(C)c(C(=O)Nc3ccccc3C(F)(F)F)sc2n1,91,-3,+,276,101,1
Cc1[nH]c2ccccc2c1C=NNC(=O)c1ccco1,.,.,.,.,.,12
Cc1ccc(S(=O)(=O)NCCN=Cc2ccc(N(C)C)cc2)cc1,61*[inhibitor],-1,i,115,99,9
NS(=O)(=O)c1ccc(CCNC(=O)c2ccc3ccccc3n2)cc1,-3.0*,5,+,243,99,-2
Cc1nc(N2CCC(C)CC2)c2c(C)c(C(=O)Nc3cccc(C(F)(F)F)c3)sc2n1,107,-4,i,137,99,-50
Cc1ccnc(SCc2cn3c(C)cc(C)nc3n2)n1,94,-3,+,428,87,-154
C/C(CC(=O)NCc1ccco1)=N\NC(=O)c1ccc([N+](=O)[O-])cc1Cl,99,4,+,284,97,.
Fc1cccc(Cl)c1Cn1nnc2c(NCc3ccccn3)ncnc21,99,2,i,526,96,1
Clc1nc2ccccc2cc1/C=N/Nc1nc2ccccc2[nH]1,115,0,i,193,156*,.
Cc1ccc2nc3c(c(N)c2c1)CCN3C,113,11,+,118,106,.
CCc1ccc(NC(=O)c2cccc(C(=O)Nc3ccc(CC)cc3)n2)cc1,-9.0*[inhibitor],-28,i,676,0.0*[inhibitor],-2
Cc1nn(-c2ccccc2)c(C)c1C=NNC(=O)c1cc(-c2cccc3ccccc23)n[nH]1,.,.,.,.,.,4
O=C(O)COc1ccccc1C=NNC(=O)C(O)c1ccccc1 (stereo not drawn),.,.,.,.,.,7
O=C(NN=Cc1ccc(OC(=O)c2ccccc2Cl)cc1)c1cc(O)cc(O)c1,.,.,.,.,.,22*
COc1ccc(C=NNC(=O)c2cc(OCC(F)(F)F)ccc2OCC(F)(F)F)cc1,.,.,.,.,.,3
